≈ marks a conversion by molar mass, not a printed value. Calls of active or inactive are those of the source. No cut-off for these calls is given here.
Tests used:
Bacillus subtilis = assay: Antibacterial activity against Bacillus subtilis SU5 after 24 hrs by broth microdilution method; format: functional; details: SU5, 24 h
Method in brief: (§1)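 CLSI broth microdilution in cation-adjusted Mueller Hinton II broth. Overnight cultures diluted to 5 × 10⁴ CFU/mL. Compounds from 100 mM DMSO stocks, serially 2-fold diluted. OD read at 595 nm before and after 24 h at 37 °C. MIC taken as lowest concentration with background-subtracted OD <0.1. Controls: medium blank, DMSO vehicle, antibiotic.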

[1] = Inhibition of Escherichia coli DNA polymerase 3 beta assessed as inhibition of 5-carboxyfluorescein-QLDLF binding by fluorescence polarization-based competition assay
Method in brief: (§2)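 Competition fluorescence polarization with E. coli sliding clamp and tracer 5-carboxyfluorescein-QLDLF (Kd 70 nM). Inhibition of tracer binding plotted against inhibitor concentration. IC50 converted to Ki using the Kenakin correction for ligand depletion.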

[2] = Distribution coefficient, log D of the compound at pH 7.2; format: physicochemical; details: octanol/water
Acinetobacter baylyi = assay: Antibacterial activity against Acinetobacter baylyi ADP1 after 24 hrs by broth microdilution method; format: functional; details: ADP1, 24 h; method in brief: as §1
Escherichia coli [3] = assay: Antibacterial activity against Escherichia coli DH5[alpha] after 24 hrs by broth microdilution method; format: functional; method in brief: as §1
Escherichia coli [4] = assay: Inhibition of Escherichia coli DNA polymerase 3 beta assessed as inhibition of M13 ssDNA replication at 500 to 1000 uM after 60 mins by agarose gel electrophoresis-UV transilluminator analysis in presence of polymerase 3 alpha and reconstituted clamp loader complex gamm3-delta-delta'
Method in brief: (§3)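 Reconstituted replication of 3 nM RNA-primed M13 ssDNA in 20 mM Tris-HCl pH 7.6, 10 mM MgCl2, 0.8 mM ATP, 8.4 mM DTT, 0.6 mM each dNTP, 120 mM NaCl, with 211 nM Pol III α, 700 nM SSB tetramer, 210 nM β dimer, 42 nM γ3δδ′. Compounds added at 0 °C, final 3.4% DMSO. Run 60 min at 30 °C, quenched with EDTA/SDS, products resolved on 0.7% agarose, SYBR Gold stained, viewed by UV.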

Staphylococcus aureus = assay: Antibacterial activity against Staphylococcus aureus NCTC 8325 after 24 hrs by broth microdilution method; format: functional; details: NCTC 8325, 24 h; method in brief: as §1
Escherichia coli [5] = assay: Inhibition of Escherichia coli DNA polymerase 3 beta assessed as inhibition of 5-carboxyfluorescein-QLDLF binding at <1 mM by fluorescence polarization-based competition assay; method in brief: as §2
Escherichia coli [6] = assay: Inhibition of Escherichia coli DNA polymerase 3 beta assessed as inhibition of M13 ssDNA replication at 250 uM after 60 mins by agarose gel electrophoresis-UV transilluminator analysis in presence of polymerase 3 alpha and reconstituted clamp loader complex gamm3-delta-delta'; method in brief: as §3

Row | MIC (Bacillus subtilis) | IC50 [1] | logD ([2]; read-out: logD) | MIC (Acinetobacter baylyi) | MIC (Escherichia coli [3]) | inhibition (Escherichia coli [4]) | MIC (Staphylococcus aureus) | inhibition (Escherichia coli [5]) | inhibition (Escherichia coli [6]) | logD [2] | Structure (SMILES) | Ki [1]
1 | 2500 µM (≈ 624 µg/mL) | 389 µM | -0.48 | 5000 µM (≈ 1250 µg/mL) | 2500 µM (≈ 624 µg/mL) | Active | 2500 µM (≈ 624 µg/mL) |  |  |  | O=C(O)c1cc2[nH]c3c(c2cc1Cl)CCCC3 | 216 µM
2 |  |  |  |  |  |  |  | inactive |  |  | O=[N+]([O-])c1ccc2cn[nH]c2c1 | 
3 |  |  |  |  |  |  |  | inactive |  |  | NC(=O)c1ccc(F)c(F)c1 | 
4 |  |  |  |  |  |  |  | inactive |  |  | O=C1Nc2ccc(Cl)cc2C1=O | 
5 |  |  |  |  |  |  |  | inactive |  |  | O=[N+]([O-])c1ccc2[nH]ccc2c1 | 
6 | 78 µM (≈ 21.7 µg/mL) | 899 µM | 4.44 | 156 µM (≈ 43.3 µg/mL) | 78 µM (≈ 21.7 µg/mL) |  | 78 µM (≈ 21.7 µg/mL) |  |  |  | CCOC(=O)[C@@H]1CCCc2c1[nH]c1ccc(Cl)cc21 | 499 µM
7 | 78 µM (≈ 20.6 µg/mL) | > 1000 µM |  | 78 µM (≈ 20.6 µg/mL) | 156 µM (≈ 41.1 µg/mL) |  | 156 µM (≈ 41.1 µg/mL) |  |  |  | COC(=O)[C@@H]1CCCc2c1[nH]c1ccc(Cl)cc21 | 
8 | 156 µM (≈ 39 µg/mL) | 115 µM | 0.36 | 313 µM (≈ 78.2 µg/mL) | 313 µM (≈ 78.2 µg/mL) |  | 156 µM (≈ 39 µg/mL) |  | Active |  | O=C(O)[C@@H]1CCCc2c1[nH]c1ccc(Cl)cc21 | 64 µM
9 |  | 358 µM |  |  |  | Active |  |  |  | 4.93 | Clc1ccc2c(c1)c1ccccc1n2CC1CO1 (centres undefined) | 199 µM
10 | 2500 µM (≈ 541 µg/mL) | 504 µM | -3.17 | 5000 µM (≈ 1080 µg/mL) | 2500 µM (≈ 541 µg/mL) | Active | 5000 µM (≈ 1080 µg/mL) |  |  |  | O=C(O)c1ccc(-c2ccc(F)cc2)cc1 | 280 µM
